Data on seven compounds can be found in PubChem BioAssay.

Experiment [1] is described as follows: inhibitors of TNFa-induced NFkB p65 translocation, primary screen, imaging, HUVEC, MLSMR starter and 10KST1 sets (AID 438;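 active = inhibition above 20% together with a positive visual image hit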;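 note: compound added about 3h40 before a 20 min TNFalpha stimulation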;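 for inhibition: signal is the nuclear over cytoplasmic p65 intensity ratio per well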). To be noted: HUVEC TNFa-induced p65 nuclear translocation; cell count: measured here: nuclei count (cytotoxicity indicator), at 2.08 µM; inhibition: at 2 µM, stronger effect = higher value, 0% TNFa-plus-vehicle, 100% no-TNFa wells.
Experiment [2] can be described thus: endothelial E-selectin expression blockers – imaging, HUVEC, immunofluorescence, MLSMR starter and 10KST1 sets, primary screen (AID 487;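 active = visually confirmed hit in the image check and inhibition above 20%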;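 for inhibition: signal is fraction of cell area covered by stained E-selectin grains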;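 for nuclei count: 100% = median nuclei count of all wells on the same plate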). To be noted: HUVEC TNFalpha-induced E-selectin immunofluorescence imaging, at 2 µM; inhibition: stronger effect = higher value; nuclei count: measured here: cell number, toxicity.
Experiment [3] can be described thus: Primary imaging screen for DUSP6 inhibitors that restore phospho-Erk in transfected HeLa cells, chemical complementation (AID 609;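 active = compounds giving at least 50% inhibition in the cell-based MKP-3 phosphatase rescue imaging test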;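 for inhibition: phospho-Erk level distribution per well compared with pooled transfected vehicle control wells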). To be noted: HeLa MKP-3 transfected, phospho-Erk imaging KS statistic, at 10 µM, cells stimulated with TPA for 15 min.
For experiment [4], the target named is Dual specificity protein phosphatase 6 (Homo sapiens) (UniProt Q16828). Described as above. The note with it: HeLa MKP-3 transfected, phospho-Erk imaging KS statistic; at 10 µM; stronger effect = higher value; cells stimulated with TPA for 15 min.
The target in experiment [5] is Voltage-gated potassium channel subunit beta-2 (Rattus norvegicus) (UniProt P62483). The experiment in a line: inhibitors of rat Kvbeta2 reductase activity – biochemical, NADPH fluorescence, primary screen (AID 622;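 active = fluorescence slope higher than the sample average by over 3 SD, cut at about -0.22 in these data, passing the limit was not always enough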;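 note: slope of raw intensity against log time taken from 70 to 1610 s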). To be noted: recombinant KvBeta, 4-cyanobenzaldehyde reduction, at 10 µM, stronger effect = higher value.
The target is the same in experiment [6]. Nature of the experiment: enhancers of rat Kvbeta2 NADPH turnover – biochemical, NADPH fluorescence, primary screen (AID 623;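 active = NADPH fluorescence slope more negative than the mean of all samples by about 3 SD, 99.7% confidence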;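 note: fluorescence intensity change per second fitted from 20 to 320 s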). To be noted: Recombinant KvBeta, NADPH fluorescence decrease slope, 10 min; at 10 µM; stronger effect = lower value.
Experiment [7] has as its target Alpha-2C adrenergic receptor (Homo sapiens) (UniProt P18825). The experiment in a line: compounds altering alpha2C-coupled GIRK flux – cell-based, HEK293 alpha2C/GIRK1/2, thallium flux, primary screen (AID 624;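 active = fluorescence slope after compound addition differing from the mean of all screened samples at 99.7% confidence, in either direction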;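 note: slope of fluorescence ratio to pre-addition baseline per second over 15 to 24 s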). The note with it: thallium flux BTC fluorescence, at 10 µM, actives lie on both sides.
Experiment [8] in a line: inhibitors of larval lipid processing in zebrafish, primary screen, whole organism, PED6 fluorescence, gall bladder and intestine (AID 686).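 Note: larvae 5 to 7 days old with five fish per well; signal comes from phospholipase A2 cleavage of quenched PED6 carried via bile.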 To be noted: Zebrafish larvae PED6 lipid processing, fluorescence scoring; screened at 20 µM (by protocol). The procedure, abridged: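 Incubation: overnight exposure of larvae to compound plus PED6 / Test system: live zebrafish larvae aged 5-7 days, whole organism / Amount: 5 larvae per well / Read-out basis: visual per-well fluorescence inhibition score / Signal: visual fluorescence microscopy scoring of gall bladder, gut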

A short description of experiment [9]: loss of swimming-algae plug formation – whole organism, Chlamydomonas reinhardtii, WT vs cilia-less mutant, absorbance, 96-well, primary screen (AID 463189;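 active = inhibition at or above 50% relative to wild type and mutant plate controls; inactive = inhibition below 50%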;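 note: 0% = wild type cc124 cells in DMSO and 100% = ciliumless bld1 mutant cells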). The note with it: Chlamydomonas reinhardtii gravitaxis, OD600 absorbance, 2 days; at 10 µM; stronger effect = higher value.
The mark [10] stands for this setting: measured here: cell density z-score.
Where [11] appears, read: measured here: nuclear c-Myc green intensity z-score.
The mark [12] stands for this setting: measured here: nuclear pErk red intensity z-score, stronger effect = higher value.

Activity calls are given as the source filed them.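 Rule for the calls, unless noted: active = a full or partial loss of lipid-probe fluorescence in the fish gall bladder, intestine or both, judged by eye; inactive = no fluorescence loss, or compound toxic to the fish.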

In general, inhibition refers to the relative decrease from the control value, in per cent.

Alpha-2C adrenergic receptor (Homo sapiens), sequence (P18825 whole entry, looked up): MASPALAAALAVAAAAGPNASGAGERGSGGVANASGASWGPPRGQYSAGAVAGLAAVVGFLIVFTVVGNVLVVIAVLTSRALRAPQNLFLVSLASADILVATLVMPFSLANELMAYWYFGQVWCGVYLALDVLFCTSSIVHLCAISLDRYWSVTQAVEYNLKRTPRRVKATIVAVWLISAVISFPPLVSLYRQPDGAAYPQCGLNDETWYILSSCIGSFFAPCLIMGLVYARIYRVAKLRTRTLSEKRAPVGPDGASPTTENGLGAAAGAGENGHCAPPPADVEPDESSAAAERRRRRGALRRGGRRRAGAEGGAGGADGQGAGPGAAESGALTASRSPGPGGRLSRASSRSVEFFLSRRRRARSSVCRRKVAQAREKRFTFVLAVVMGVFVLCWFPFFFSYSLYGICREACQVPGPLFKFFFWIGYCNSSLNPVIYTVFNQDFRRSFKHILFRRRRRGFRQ
Dual specificity protein phosphatase 6 (Homo sapiens), sequence (Q16828 whole entry, looked up): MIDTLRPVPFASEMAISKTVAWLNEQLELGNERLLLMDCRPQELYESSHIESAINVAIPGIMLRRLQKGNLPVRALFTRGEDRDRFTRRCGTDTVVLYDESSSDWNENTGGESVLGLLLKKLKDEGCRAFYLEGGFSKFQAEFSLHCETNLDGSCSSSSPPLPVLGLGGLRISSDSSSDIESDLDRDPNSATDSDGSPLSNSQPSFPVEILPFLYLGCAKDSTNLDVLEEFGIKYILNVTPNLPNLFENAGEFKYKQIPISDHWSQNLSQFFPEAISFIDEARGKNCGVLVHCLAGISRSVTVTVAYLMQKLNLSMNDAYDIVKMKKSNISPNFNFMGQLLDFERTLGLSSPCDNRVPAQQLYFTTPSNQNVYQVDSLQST
Voltage-gated potassium channel subunit beta-2 (Rattus norvegicus), sequence (P62483 whole entry, looked up): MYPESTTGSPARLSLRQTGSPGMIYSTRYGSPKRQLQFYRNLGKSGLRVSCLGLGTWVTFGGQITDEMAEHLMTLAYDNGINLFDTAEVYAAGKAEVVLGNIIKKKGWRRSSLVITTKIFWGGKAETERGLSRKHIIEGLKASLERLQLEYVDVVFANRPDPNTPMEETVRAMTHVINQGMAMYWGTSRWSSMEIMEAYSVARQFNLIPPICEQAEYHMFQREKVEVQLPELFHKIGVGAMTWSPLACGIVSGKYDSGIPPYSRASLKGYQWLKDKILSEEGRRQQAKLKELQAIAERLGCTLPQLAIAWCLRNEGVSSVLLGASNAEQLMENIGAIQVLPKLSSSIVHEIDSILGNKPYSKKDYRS

For the compound `Cn1c(=O)cc(NCc2ccccc2)[nH]c1=O`, in experiment [1], the cell count turned out to be 451. In addition, the inhibition in experiment [1] was -5.5% (inactive); in experiment [2], -114% (inactive); in experiment [4], -0.624% (inactive); in experiment [9], -4.62% (inactive). This compound also displayed a nuclei count in experiment [2] of 164%. Besides, the figures for the z-score in [3] (setting [10]), in experiment [3] (setting [11]) and in experiment [3] (setting [12]) were 1.39, -0.42 and -0.956, respectively. In addition, the fluorescence slope in experiment [5] was -0.333 (inactive). In addition, the NADPH fluorescence slope in experiment [6] is 5.7e-06 (inactive). Besides, the slope in experiment [7] was 0.00621 (inactive). The outcome in experiment [8] was inactive.

In the case of `Clc1ccc(-c2nnc3sc(Cc4cccs4)nn23)cc1`, the cell count in [1] came out at 671. The inhibition in experiment [1] was -3.4% (inactive); in experiment [2] it was -156% (inactive); in experiment [4] it was 22.7% (inactive); in [9], 19.8% (inactive). Also, the nuclei count in experiment [2] worked out at 134%. Besides, the z-score is 0.365 in [3] (setting [10]), -1.12 in experiment [3] (setting [11]) and -1.66 in experiment [3] (setting [12]). Also, the fluorescence slope in experiment [5] was -0.451 (inactive). Further, the NADPH fluorescence slope in [6] is -4.9e-05 (inactive). Also, the slope in [7] is 0.00474 (inactive). Further, in [8], the result was inactive.

Regarding `CCOC(=O)c1c(C)cccc1OCC(N)=O`, the cell count in [1] is 638. The inhibition in experiment [1] is -2.3% (inactive); in [2] it was 13.5% (inactive); in [4], -0.159% (inactive); in [9] it was -5.84% (inactive). Further, in experiment [2], the nuclei count turned out to be 175%. Further, the z-score in [3] (setting [10]) is -0.228; in experiment [3] (setting [11]) it was -0.623; in [3] (setting [12]), 1.22. The fluorescence slope in experiment [5] is -0.487 (inactive). Also, in experiment [6], the NADPH fluorescence slope was -0.000164 (inactive). Besides, the slope in [7] is 0.0049 (inactive). For the same compound, in experiment [8], the compound was classed as inactive.

Consider `c1ccc(Cc2nn[nH]n2)cc1`, for which the cell count in [1] amounted to 659. In addition, the inhibition in experiment [1] is -11% (inactive); in experiment [2], 49.2% (inactive); in [4] it was -3.95% (inactive); in [9] it was -10.1% (inactive). Further, the nuclei count in [2] is 144%. The z-score in experiment [3] (setting [10]) is -1.16; in experiment [3] (setting [11]), 0.713; in experiment [3] (setting [12]), 1.02. In addition, the fluorescence slope in experiment [5] was -0.426 (inactive). For the same compound, in experiment [6], the NADPH fluorescence slope is -5.4e-05 (inactive). Also, the slope in experiment [7] was 0.00705 (inactive). For the same compound, the outcome in experiment [8] was inactive.

As to `Cc1nc(Nc2ncc3c(n2)CCCC3=O)nc2ccccc12`, the cell count in [1] was 372. Also, the inhibition in [1] was 3.8% (inactive); in [2], 26.2% (inactive); in experiment [4] it was 9.42% (inactive); in experiment [9], 22.8% (inactive). The compound also came in with a nuclei count in experiment [2] of 122%. Further, the z-score was 0.317 in experiment [3] (setting [10]), -0.989 in experiment [3] (setting [11]) and 1.03 in experiment [3] (setting [12]). Moreover, in experiment [5], the fluorescence slope is -0.403 (inactive). Further, the NADPH fluorescence slope in experiment [6] was -0.000152 (inactive). For the same compound, the slope in experiment [7] is 0.00649 (inactive). For the same compound, the call in [8] was inactive.

For the compound `COC(=O)CN(c1nc(C)cc(OC)n1)S(=O)(=O)c1ccccc1`, the cell count in experiment [1] turned out to be 568. Further, the inhibition was -3.9% (inactive) in experiment [1], -82.4% (inactive) in experiment [2], 3.56% (inactive) in experiment [4] and -16.2% (inactive) in experiment [9]. Besides, the nuclei count in [2] was found to be 122%. For the same compound, the z-score in [3] (setting [10]) is -1.67; in experiment [3] (setting [11]), 0.823; in experiment [3] (setting [12]) it was -0.13. In experiment [5], the fluorescence slope was -0.391 (inactive). The NADPH fluorescence slope in [6] was -2.2e-05 (inactive). Further, in experiment [7], the slope was 0.00529 (inactive). Also, in [8], the compound was classed as inactive.

With `CC(C)Cc1nc(N2CCCCC2)c(C#N)c2c1CCC2`, the cell count in experiment [1] was 513. Moreover, the inhibition in [1] is -0.1% (inactive); in experiment [2], -91.7% (inactive); in experiment [4], 1.6e-07% (inactive); in experiment [9], -3.52% (inactive). The compound further returned a nuclei count in experiment [2] of 135%. The results for the z-score in experiment [3] (setting [10]), in [3] (setting [11]) and in experiment [3] (setting [12]) were -1.47, 0.461 and -0.497, respectively. The fluorescence slope in experiment [5] is -0.506 (inactive). Also, the NADPH fluorescence slope in experiment [6] was -3.4e-06 (inactive). The slope in [7] is 0.006 (inactive). Also, the outcome in [8] is “inactive; toxic”.
